Results from article PMC7816766 (Journal of Medicinal Chemistry, 2020).

How the values were obtained:
[1] = test system: human breast cancer cells; assay: Combination treatment with docetaxel or cisplatin, CyQuant assay; type: cell-based; conditions: 1 μM 7g for 6 h, then 0–100 nM docetaxel or 0–20 μM cisplatin, 72 h
[2] = test system: EGFR, JAK2, Src, AKT and ERK1/2; assay: Immunoblotting for nonspecific effects in MDA-MB-231 cells; type: cell-based, human; conditions: 1 or 3 μM
MDA-MB-231 cells = assay: Clonogenic; type: cell-based, human; conditions: treated once
Outline: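 Cells were seeded as single-cell cultures at 250 cells per well. They were treated once the next day with test compound at 0–1 μM and cultured until large colonies were visible. Colonies were stained with crystal violet for 4 h and photographed. Data came from three independent determinations.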

pY705STAT3 = assay: Immunoblotting for pY705STAT3 in treated breast cancer cells; type: cell-based, human; conditions: 1–5 μM, 0–24 h (BBI-608 0.5–5 μM, 2–3 h)
Outline: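 Controls received 0.05% DMSO. Equal-protein RIPA whole-cell lysates were immunoblotted for pY705STAT3, STAT3 and tubulin. Results came from two to three independent determinations.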

Human HLM MetID study = type: in vitro ADME; conditions: preliminary results
[3] = test system: c-Myc, VEGF, Bcl-2, survivin; assay: Immunoblotting for STAT3 target gene expression in MDA-MB-231 cells; type: cell-based, human; conditions: 1 or 3 μM, 3–24 h
Outline: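 MDA-MB-231 cells were treated with 1 or 3 μM test compound for 3–24 h; controls received 0.05% DMSO. Whole-cell lysates were prepared in RIPA buffer. Equal total protein was run on SDS-PAGE and immunoblotted for c-Myc, Bcl-2, VEGF and survivin, with tubulin as loading control. Results came from two to three independent determinations.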

[4] = test system: STAT3 DNA-binding activity in MDA-MB-468 cells; assay: Constitutive STAT3 DNA-binding activity in treated breast cancer cells; type: cell-based, human
Outline: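 MDA-MB-468 cells were treated with 5 μM test compound for 1–3 h; controls received 0.05% DMSO. Nuclear extracts of equal total protein were incubated with 33P-labelled hSIE probe (c-fos m67 variant) for 30 min at 30 °C. STAT3:DNA complexes were then resolved by EMSA. Results came from two to three independent determinations.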

[5] = test system: MDA-MB-231 and MDA-MB-468 cells; assay: Induction of apoptosis, PARP cleavage by Western blotting; type: cell-based, human; conditions: 1 or 3 μM, 3–24 h
[6] = test system: MDA-MB-231 or MDA-MB-468 cells; assay: Cell viability/growth of breast cancer cells harboring active STAT3; type: cell-based, human; conditions: at 1 μM or less

O=C1OCc2cc(N(Cc3ccc(C4CCCCC4)cn3)C(=O)[C@H]3CCN3S(=O)(=O)c3c(F)c(F)c(F)c(F)c3F)ccc21 [Compound 7g]
response to combined treatment with docetaxel or cisplatin [1]: strong shift of the dose–response curves to the left indicative of an enhanced response
effect on tyrosine kinases EGFR, JAK2, Src, or AKT and ERK1/2 [2]: no measurable effect
inhibition of colony formation (MDA-MB-231 cells; 0.5 μM): significant inhibition of colony formation
inhibition of colony formation (MDA-MB-231 cells; 1 μM): complete inhibition of colony formation
pY705STAT3 in breast cancer cells (pY705STAT3): inhibited pY705STAT3 in dose- and time-dependent manner
species found in HLM MetID study (Human HLM MetID study): both the parent compound and its hydroxy-acid metabolite
expression of STAT3 target genes c-Myc, VEGF, Bcl-2, survivin [3]: inhibited the expression
earliest time of inhibition of STAT3 DNA-binding activity in cells ([4]; MDA-MB-468): 5 min
constitutive STAT3 DNA-binding activity in cells ([4]; cells treated with 1–5 μM (BBI-608 0.5–5 μM, 2–3 h)): inhibited to variable degrees
PARP cleavage [5]: induced poly (ADP-ribose) polymerase (PARP) cleavage
viability, anchorage-dependent and independent growth, and colony formation [6]: strongly inhibited
